Measured values from ChEMBL document CHEMBL2429797, “2,5,6-trisubstituted imidazo[2,1-b][1,3,4]thiadiazoles: search for antihyperlipidemic agents” (Eur J Med Chem, 2013).
Activity calls are given as the source filed them. The rule behind the calls is not given here.

How the values were obtained:
Rattus norvegicus [1] = experiment: Antihyperlipidemic activity in Triton-X-100-induced hyperlipidemia Wistar albino rat model assessed as reduction of LDL level in serum at 250 mg/kg, po qd for 7 days; assay type: functional
Method in brief: (§1)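 Male Wistar albino rats (200–250 g), fasted 18 h, then given a single i.p. injection of Triton-X-100 (100 mg/kg) in saline. Starting 72 h later, dosed orally once daily for 7 days with suspension in 5% CMC; six per group. Retro-orbital blood taken under ether; serum separated at 2500 × g, 15 min, 4 °C, and lipids assayed. Mean ± SEM, n = 6.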

Rattus norvegicus [2] = experiment: Antihyperlipidemic activity in Triton-X-100-induced hyperlipidemia Wistar albino rat model assessed as increase of HDL level in serum at 250 mg/kg, po qd for 7 days; assay type: functional; method in brief: as §1
Rattus norvegicus [3] = experiment: Antihyperlipidemic activity in Triton-X-100-induced hyperlipidemia Wistar albino rat model assessed as reduction of triglyceride level in serum at 250 mg/kg, po qd for 7 days; assay type: functional; method in brief: as §1
Rattus norvegicus [4] = experiment: Antihyperlipidemic activity in Triton-X-100-induced hyperlipidemia Wistar albino rat model assessed as reduction of total cholesterol level in serum at 250 mg/kg, po qd for 7 days; assay type: functional; method in brief: as §1
Rattus norvegicus [5] = experiment: Ratio of total cholesterol level in serum to HDL level in serum in Triton-X-100-induced hyperlipidemia Wistar albino rat model at 250 mg/kg, po qd for 7 days; assay type: functional
Method in brief: (§2)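 Triton-X-100 hyperlipidemic male Wistar rats, n = 6 per group, dosed orally for 7 days in 5% CMC. Serum lipids were measured and risk ratios calculated per NCEP (2002): total cholesterol:HDL (atherogenic index) and LDL:HDL.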

Rattus norvegicus [6] = experiment: Hepatotoxicity in Triton-X-100-induced hyperlipidemia Wistar albino rat model assessed as SGOT level in serum at 250 mg/kg, po qd for 7 days; assay type: toxicity, organism-based; parameters: dose 250 mg/kg, route oral; settings: in vivo, 168 h
Method in brief: (§3)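 Serum from Triton-X-100 hyperlipidemic male Wistar rats, dosed orally daily for 7 days in 5% CMC. Blood taken retro-orbitally under ether. Assays: alanine transferase and aspartate transferase reported in IU, alkaline phosphatase in KA units. Normal ranges are given alongside.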

Rattus norvegicus [7] = experiment: Protective activity against Triton-X-100-induced hepatotoxicity in Wistar albino rat assessed as mild cytoplasmic fatty infiltration and mild granular degeneration in liver at 250 mg/kg, po qd for 7 days; assay type: functional, organism-based; parameters: dose 250 mg/kg
Rattus norvegicus [8] = experiment: Ratio of LDL level in serum to HDL level in serum in Triton-X-100-induced hyperlipidemia Wistar albino rat model at 250 mg/kg, po qd for 7 days; assay type: functional; method in brief: as §2
Rattus norvegicus [9] = experiment: Hepatotoxicity in Triton-X-100-induced hyperlipidemia Wistar albino rat model assessed as alkaline phosphatase level in serum at 250 mg/kg, po qd for 7 days; assay type: toxicity, organism-based; parameters: dose 250 mg/kg, route oral; settings: in vivo, 168 h; method in brief: as §3
Rattus norvegicus [10] = experiment: Antihyperlipidemic activity in Triton-X-100-induced hyperlipidemia Wistar albino rat model assessed as reduction of VLDL level in serum at 250 mg/kg, po qd for 7 days; assay type: functional; method in brief: as §1
Rattus norvegicus [11] = experiment: Hepatotoxicity in Triton-X-100-induced hyperlipidemia Wistar albino rat model assessed as SGPT level in serum at 250 mg/kg, po qd for 7 days; assay type: toxicity, organism-based; parameters: dose 250 mg/kg, route oral; settings: in vivo, 168 h; method in brief: as §3
Rattus norvegicus [12] = experiment: Protective activity against Triton-X-100-induced hepatotoxicity in Wistar albino rat assessed as mild cytoplasmic fatty infiltration and mild to moderate granular degeneration in liver at 250 mg/kg, po qd for 7 days; assay type: functional, organism-based; parameters: dose 250 mg/kg

Row | SMILES | Activity (Rattus norvegicus [1]) [mg/dL] | Activity (Rattus norvegicus [2]) [mg/dL] | Activity (Rattus norvegicus [3]) [mg/dL] | Activity (Rattus norvegicus [4]) [mg/dL] | Ratio (Rattus norvegicus [5]) | Activity (Rattus norvegicus [6]) [IU] | Activity (Rattus norvegicus [7]) | Ratio (Rattus norvegicus [8]) | Activity (Rattus norvegicus [9]) [KA] | Activity (Rattus norvegicus [10]) [mg/dL] | Activity (Rattus norvegicus [11]) [IU] | Activity (Rattus norvegicus [12])
1 | O=C(O)c1ccc(/N=C/c2c(-c3ccc(Cl)cc3)nc3sc(-c4ccc5c(c4)OCO5)nn23)cc1 | 49.94 | 34.78 | 76.89 | 96.12 | 2.76 | 48.3 | Active | 1.43 | 29.5 | 15.85 | 26.8 | –
2 | O=C(N/N=C/c1c(-c2ccc(Cl)cc2)nc2sc(-c3ccc4c(c3)OCO4)nn12)c1ccccc1 | 59.12 | 29.93 | 80.67 | 107.87 | 3.6 | – | – | 1.97 | – | 16.34 | – | –
3 | Cc1cccc(/N=C/c2c(-c3ccc(Cl)cc3)nc3sc(-c4ccc5c(c4)OCO5)nn23)c1 | 62.83 | 28.12 | 86.23 | 113.72 | 4.04 | – | – | 2.23 | – | 19.93 | – | –
4 | Cc1ccc(/N=C/c2c(-c3ccccc3)nc3sc(-c4ccc5c(c4)OCO5)nn23)cc1 | 66.32 | 23.34 | 88.43 | 114.36 | 4.89 | – | – | 2.84 | – | 22.83 | – | –
5 | Fc1ccc(/N=C/c2c(-c3ccc(Cl)cc3)nc3sc(-c4ccc5c(c4)OCO5)nn23)cc1Cl | 54.95 | 33.57 | 80.45 | 99.89 | 2.97 | 56.5 | Active | 1.63 | 27.3 | 15.43 | 27.8 | –
6 | COc1ccc(/N=C/c2c(-c3ccc(Cl)cc3)nc3sc(-c4ccc5c(c4)OCO5)nn23)cc1 | 59.85 | 31.34 | 83.56 | 107.83 | 3.44 | – | – | 1.9 | – | 16.86 | – | –
7 | Cc1ccc(/N=C/c2c(-c3ccc(Cl)cc3)nc3sc(-c4ccc5c(c4)OCO5)nn23)cc1 | 68.84 | 29.12 | 85.67 | 113.28 | 3.89 | – | – | 2.36 | – | 18.35 | – | –
8 | Clc1ccc(-c2nc3sc(-c4ccc5c(c4)OCO5)nn3c2/C=N/c2ccc(Br)cc2)cc1 | 53.82 | 32.85 | 83.43 | 103.54 | 3.15 | 58.8 | – | 1.63 | 26.6 | 16.85 | 29.3 | Active
9 | CC(C)OC(=O)C(C)(C)Oc1ccc(C(=O)c2ccc(Cl)cc2)cc1 [FENOFIBRATE] | 51.68 | 35.21 | 71.23 | 102.24 | 2.9 | 49.45 | – | 1.46 | 28.33 | 13.67 | 26.43 | –
10 | NS(=O)(=O)c1ccc(/N=C/c2c(-c3ccc(Cl)cc3)nc3sc(-c4ccc5c(c4)OCO5)nn23)cc1 | 52.23 | 33.78 | 79.54 | 101.56 | 3 | 51.7 | Active | 1.54 | 29.3 | 14.73 | 28.6 | –
11 | O=[N+]([O-])c1ccc(/N=C/c2c(-c3ccc(Cl)cc3)nc3sc(-c4ccc5c(c4)OCO5)nn23)cc1 | 58.24 | 31.54 | 82.56 | 105.56 | 3.34 | 49.9 | – | 1.84 | 28.8 | 18.13 | 28.3 | –
12 | COc1ccc(/N=C/c2c(-c3ccccc3)nc3sc(-c4ccc5c(c4)OCO5)nn23)cc1 | 64.73 | 28.83 | 84.98 | 113.98 | 3.95 | – | – | 2.24 | – | 18.46 | – | –
13 | C(=N\c1ccccc1)/c1c(-c2ccccc2)nc2sc(-c3ccc4c(c3)OCO4)nn12 | 65.85 | 25.12 | 89.12 | 118.23 | 4.7 | – | – | 2.62 | – | 21.54 | – | –
14 | Brc1ccc(/N=C/c2c(-c3ccccc3)nc3sc(-c4ccc5c(c4)OCO5)nn23)cc1 | 63.74 | 24.78 | 86.89 | 112.78 | 4.55 | – | – | 2.57 | – | 19.86 | – | –
